Among the data in ChEMBL document CHEMBL3351805, “Giffonins A-I, antioxidant cyclized diarylheptanoids from the leaves of the hazelnut tree (Corylus avellana), source of the Italian PGI product "Nocciola di Giffoni"” (J Nat Prod, 2015) are inhibition values, retold here.

For assay [1], the system named is Plasma. The assay is described as follows: Antioxidant activity in human plasma assessed as H2O2/Fe2+-induced lipid peroxidation at 10 uM after 30 mins by TBARS assay. It counts as functional, cell-free. The essentials:
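Reaction stopped on ice; TCA/HCl precipitation, centrifugation at 1200g. Supernatant boiled 15 min with thiobarbituric acid in Tris pH 7.0. A532 converted to TBARS via ε = 156 000 M⁻¹ cm⁻¹. Three independent experiments; paired Student's t test.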

In assay [2] the test system is Plasma. The assay is described as follows: Antioxidant activity in human plasma assessed as H2O2-induced lipid peroxidation at 10 uM after 30 mins by TBARS assay. It counts as functional, cell-free. The essentials: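 Fresh plasma from medication-free human donors, incubated 30 min at 37 °C with compound (final 0.1–100 μM; DMSO <0.05% final) plus 2 mM H₂O₂. Stopped on ice, then mixed with an equal volume of cold 20% TCA in 0.6 M HCl and spun. Supernatant heated 15 min with 0.12 M TBA in 0.26 M Tris pH 7.0. TBARS read at 532 nm (ε = 156 000 M⁻¹ cm⁻¹). n=3 independent experiments.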

One may read the inhibition as the change of the read-out against control, counted positive when it falls. For `COc1c2cc(c(OC)c1O)Oc1ccc(cc1)CCCC[C@@H](O)/C=C\2`, the results for the inhibition in assay [1] and in assay [2] were 30.8% and 20.8%, respectively.
In the same order, the values of `COc1c2cc(c(OC)c1O)Oc1ccc(cc1)CC[C@@H](O)/C=C/C=C\2` are 35.5% and 37.6%.
In the same order, the values of `COc1c2cc(c(OC)c1O)Oc1ccc(cc1)CCC(=O)CC/C=C\2` are 63.2% and 64.3%.
In the same order, the values of `COc1c2cc(c(OC)c1O)Oc1ccc(cc1)[C@@H](O)CC(=O)CC/C=C/2` are 7.3% and 2.2%.
On to `COc1cc(/C=C/C(=O)CC(=O)/C=C/c2ccc(O)c(OC)c2)ccc1O`, for which the inhibition in assay [1] was 18.6%; in assay [2], 19.2%.
With `COc1c(O)cc2cc1Oc1ccc(cc1)CC[C@@H](O)/C=C/C=C\2`, the inhibition was determined as 50.6% in assay [1] and 55.8% in assay [2].
In the same order, the values of `COc1c2cc(c(OC)c1O)Oc1ccc(cc1)CCC(=O)C[C@@H](O)/C=C\2` are 12% and 12.1%.
In the same order, the values of `O=C1/C=C/CCc2ccc(O[C@@H]3O[C@H](CO)[C@@H](O)[C@H](O)[C@H]3O)c(c2)-c2cc(ccc2O[C@@H]2OC[C@H](O)[C@H](O)[C@H]2O)CC1` are 18.1% and 12.6%.
In the same order, the values of `COc1c2cc(c(OC)c1O)Oc1ccc(cc1)CC[C@@H](O)CC/C=C\2` are 28.2% and 16.4%.
Turning to `COc1c2cc(c(OC)c1O)Oc1ccc(cc1)CCC(=O)CC/C=C/2`, the inhibition was 36.8% in assay [1] and 8.1% in assay [2].
